Experimental data taken from ChEMBL document CHEMBL1157295, “Polyacylated oligosaccharides from medicinal Mexican morning glory species as antibacterials and inhibitors of multidrug resistance in Staphylococcus aureus” (2006).
In brackets after ≈: the same amount, converted by molar mass.

What was measured:
Assay type in all cases: functional
Staphylococcus aureus [1] = experiment: Antimicrobial activity against epidemic methicillin-resistant Staphylococcus aureus 15 by standard microdilution method
Outline: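 Broth microdilution following NCCLS guidelines, at least in duplicate, against EMRSA-15 (mecA) precultured on nutrient agar. Medium was cation-adjusted Mueller-Hinton broth with 20 mg/L Ca2+ and 10 mg/L Mg2+. Inoculum was 5 × 10^5 cfu in 0.9% saline, set against a McFarland standard. Compounds were dissolved in DMSO (final ≤3.125% v/v) and tested at 1–512 µg/mL in 2-fold series. MIC was the lowest concentration with no visible growth.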

Staphylococcus aureus [2] = experiment: Antimicrobial activity against Staphylococcus aureus ATCC 6538
Staphylococcus aureus [3] = experiment: Antimicrobial activity against TetK multidrug efflux pump possessing Staphylococcus aureus XU-212 by standard microdilution method
Outline: (§1)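 Broth microdilution per NCCLS guidelines, at least in duplicate, in cation-adjusted Mueller-Hinton broth (20 mg/L Ca2+, 10 mg/L Mg2+). Strains were grown first on nutrient agar. Inoculum of 5 × 10^5 cfu was set in 0.9% saline against a McFarland standard. Compounds were dissolved in DMSO and given as 2-fold serial dilutions, final 1–512 µg/mL, with at most 3.125% v/v DMSO. MIC is the lowest concentration showing no visible growth.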

[4] = system: Mycobacterium tuberculosis; experiment: Antimicrobial activity against Mycobacterium tuberculosis
Staphylococcus aureus [5] = experiment: Antimicrobial activity against Staphylococcus aureus ATCC 25923 by standard microdilution method; outline: as §1

CCCCC[C@H]1CCCCCCCCCC(=O)O[C@H]2[C@H](O)[C@@H](CO)O[C@@H](O[C@H]3[C@H](O1)O[C@H](C)[C@H](O)[C@@H]3O)[C@@H]2O[C@@H]1O[C@@H](C)[C@H](OC(=O)C(C)C)[C@@H](O[C@@H]2O[C@@H](C)[C@H](O)[C@@H](O)[C@H]2O)[C@H]1OC(=O)[C@@H](C)CC [TRICOLORIN B]
MIC (Staphylococcus aureus [1]): 16 µg/mL (≈ 15.9 µM)
MIC (Staphylococcus aureus [2]): 1 µg/mL (≈ 0.991 µM)
MIC (Staphylococcus aureus [3]): 16 µg/mL (≈ 15.9 µM)
MIC [4]: 16 µg/mL (≈ 15.9 µM)
MIC (Staphylococcus aureus [5]): 32 µg/mL (≈ 31.7 µM)

CCCCC[C@H]1CCCCCCCCCC(=O)O[C@H]2[C@H](O)[C@@H](CO)O[C@@H](O[C@H]3[C@H](O1)O[C@H](C)[C@H](O)[C@@H]3O)[C@@H]2O[C@@H]1O[C@@H](C)[C@H](OC(=O)[C@H](C)[C@@H](C)O)[C@@H](O[C@@H]2O[C@@H](C)[C@H](O)[C@@H](O)[C@H]2O)[C@H]1OC(=O)[C@@H](C)CC [TRICOLORIN C]
MIC (Staphylococcus aureus [1]): 32 µg/mL (≈ 30.8 µM)
MIC (Staphylococcus aureus [2]): 1 µg/mL (≈ 0.962 µM)
MIC (Staphylococcus aureus [3]): 16 µg/mL (≈ 15.4 µM)
MIC [4]: 16 µg/mL (≈ 15.4 µM)
MIC (Staphylococcus aureus [5]): 32 µg/mL (≈ 30.8 µM)

CCCCC[C@H]1CCCCCCCCCC(=O)OC[C@H]2O[C@@H](O[C@H]3[C@H](O1)O[C@H](C)[C@H](O)[C@@H]3O)[C@H](O[C@@H]1O[C@@H](C)[C@H](OC(=O)[C@@H](C)CC)[C@@H](O[C@@H]3O[C@@H](C)[C@H](O)[C@@H](O)[C@H]3O)[C@H]1OC(=O)[C@@H](C)CC)[C@@H](O)[C@@H]2O [TRICOLORIN D]
MIC (Staphylococcus aureus [1]): 32 µg/mL (≈ 31.3 µM)
MIC (Staphylococcus aureus [2]): 1 µg/mL (≈ 0.977 µM)
MIC (Staphylococcus aureus [3]): 32 µg/mL (≈ 31.3 µM)
MIC [4]: 16 µg/mL (≈ 15.6 µM)
MIC (Staphylococcus aureus [5]): 16 µg/mL (≈ 15.6 µM)

CCCCC[C@H]1CCCCCCCCCC(=O)O[C@H]2[C@H](O)[C@@H](CO)O[C@@H](O[C@H]3[C@H](O1)O[C@H](C)[C@@H](O)[C@@H]3O)[C@@H]2O[C@@H]1O[C@@H](C)[C@H](OC(=O)[C@@H](C)CC)[C@@H](O[C@@H]2O[C@@H](C)[C@H](O)[C@@H](O)[C@H]2O)[C@H]1OC(=O)[C@@H](C)CC [TRICOLORIN E]
MIC (Staphylococcus aureus [1]): 8 µg/mL (≈ 7.82 µM)
MIC (Staphylococcus aureus [2]): 1 µg/mL (≈ 0.977 µM)
MIC (Staphylococcus aureus [3]): 8 µg/mL (≈ 7.82 µM)
MIC [4]: 16 µg/mL (≈ 15.6 µM)
MIC (Staphylococcus aureus [5]): 16 µg/mL (≈ 15.6 µM)
